SENP7 inh: inhibitors of human SENP7 protease; AID 434973; actives 1.5% (n = 330,000); Q9BQF6; inhibition, % at 5 µM; recombinant SENP7, Z-RLRGG-aminoluciferin luminescence, 40 min;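 active means inhibition above about 50% at the single test dose, limit read from the data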;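 further: plate controls were DMSO with enzyme for no effect and no enzyme buffer wells for full effect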
Target sequence (Q9BQF6 706-1050 limits assumed): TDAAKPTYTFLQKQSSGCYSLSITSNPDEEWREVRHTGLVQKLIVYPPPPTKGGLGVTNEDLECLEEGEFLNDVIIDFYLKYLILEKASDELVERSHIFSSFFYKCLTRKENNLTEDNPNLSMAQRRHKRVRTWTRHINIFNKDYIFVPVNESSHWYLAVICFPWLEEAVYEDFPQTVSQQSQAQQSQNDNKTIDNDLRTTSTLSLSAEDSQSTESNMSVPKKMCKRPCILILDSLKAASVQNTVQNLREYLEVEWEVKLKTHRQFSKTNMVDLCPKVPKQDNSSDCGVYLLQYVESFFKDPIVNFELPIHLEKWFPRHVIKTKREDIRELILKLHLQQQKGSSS
UBC13 polyUb: inhibitors of human UBC13 polyubiquitin chain formation. AID 485273. TR-FRET. actives 0.47% (n = 330,000). P61088. inhibition, % at 20 µM; in the data active means inhibition above about 45%, passing the limit was not always enough
Target sequence (P61088 whole entry, looked up): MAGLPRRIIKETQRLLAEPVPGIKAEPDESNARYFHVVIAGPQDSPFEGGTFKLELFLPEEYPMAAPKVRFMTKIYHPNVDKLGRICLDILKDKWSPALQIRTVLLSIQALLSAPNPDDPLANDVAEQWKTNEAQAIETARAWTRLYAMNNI
SENP8 block-1: inhibitors of human SENP8 protease | recombinant SENP8, Nedd8 substrate fluorescence | inhibition, % at 20 µM | actives 0.64% (n = 360,000); in the data active means inhibition mostly above about 40%, no sharp cut-off; inactive means mostly below about 27%
Apaf-1 inh: blocks human Apaf-1 apoptosome activity; O14727; reconstituted apoptosome caspase-3 activity, DEVD-Rh110 fluorescence; inhibition, % at 20 µM; actives 0.71% (n = 330,000); AID 489030; active means inhibition of at least 40% at 20 µM;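 further: plate controls were DMSO wells for no effect and DEVD-CHO caspase inhibitor wells for full effect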
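Material: cell-free apoptosome with Apaf-1, procaspase-3 and caspase-9; Buffer or medium: Hepes pH 7.5 with detergent and BSA; Reagent: cytochrome c trigger plus (Z-DEVD)2-Rh110 caspase-3 substrate; Times: compound with Apaf-1, dATP, procaspase-3 30 min, then 50 min reaction, room temperature; Technique: Rh110 fluorescence intensity.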
SENP6 inh: inhibitors of human SENP6 protease; AID 2599; Recombinant SENP6 catalytic domain, aminoluciferin luminescence; actives 1.8% (n = 330,000); inhibition, % at 10 µM; Q9GZR1;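 active means inhibition above about 50% at the single tested dose, limit read from the data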;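 further: plate controls were DMSO wells with enzyme for no effect and DMSO wells lacking enzyme for full effect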
SENP8 block-2: blocks the human protease SENP8 | Q96LD8 | purified SENP8, Z-RLRGG-aminoluciferin cleavage, luminescence | inhibition, % at 10 µM | actives 1.2% (n = 330,000) | AID 2540; in the data active means inhibition above about 50%
SENP8 conf: confirmation of human SENP8 protease inhibitors. shares compounds with SENP7 inh. Recombinant SENP8, Z-RLRGG-aminoluciferin luminescence, 60 min. inhibition, % at 12.5 µM. actives 40% (n = 6,200). AID 488912;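 active means mean inhibition across replicates above about 50%, limit read from the data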
SENP6 confirm: confirmation of human SENP6 protease inhibitors | shares compounds with SENP7 inh | recombinant SENP6, Z-RLRGG-aminoluciferin luminescence | inhibition, % at 12.5 µM | actives 58% (n = 6,200) | AID 488915
SENP7 confirm: confirmation of human SENP7 protease inhibitors. shares compounds with SENP7 inh. recombinant SENP7, Z-RLRGG-aminoluciferin luminescence, 40 min. inhibition, % at 12.5 µM. actives 69% (n = 6,200)
Casp3 SENP sel: inhibits human caspase-3 in SENP selectivity test; shares compounds with SENP7 inh; purified caspase-3, Z-DEVD-aminoluciferin luminescence, 60 min; inhibition, % at 12.5 µM; actives 60% (n = 6,200);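 active means mean inhibition above about 50%, limit read from the data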;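 further: plate controls were enzyme with DMSO for no effect and wells without caspase-3 for full effect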
Target sequence (P42574 28-227 limits assumed): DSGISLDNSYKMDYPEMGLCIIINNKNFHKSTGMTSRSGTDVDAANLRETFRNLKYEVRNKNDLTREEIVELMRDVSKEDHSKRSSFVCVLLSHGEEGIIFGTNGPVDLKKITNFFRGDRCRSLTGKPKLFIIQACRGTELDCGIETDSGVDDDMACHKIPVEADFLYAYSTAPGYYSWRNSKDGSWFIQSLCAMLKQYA
Luc interf: luminescence interference (SENP counter-screen). shares compounds with SENP7 inh. Pre-incubated SENP8/Z-RLRGG-aminoluciferin, luciferase luminescence interference. inhibition, % at 12.5 µM. actives 39% (n = 6,200). AID 488919;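 active means mean inhibition above about 50% when retested at one dose, limit read from the data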;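 further: plate controls were DMSO wells with completed reaction for no effect and substrate without enzyme for full effect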
Apaf-1 inh conf2: Apaf-1 inhibition, single-dose confirmed; shares compounds with Apaf-1 inh; actives 25% (n = 1,800); reconstituted apoptosome, caspase-3 DEVD-Rh110 fluorescence; inhibition, % at 20 µM;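 active means mean inhibition of at least 40% at 20 µM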;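 further: plate controls were DMSO wells for no effect and DEVD-CHO caspase inhibitor control wells for full effect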
Rh110 quench: Rh110 signal interference in Apaf-1 inhibitor counter-screen; activation (fluorescence interference), % at 20 µM; Rh110 fluorescence interference, quenched caspase reaction; shares compounds with Apaf-1 inh; AID 504615; 1,800 tested, under 10 active;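 active means signal rise of 40% or more at 20 µM, treated as a fluorescence artifact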
Fluor interf inh: Apaf-1 inhibitor counter-screen fluorescence artifact; 460 tested, under 10 active; fluorescence interference counterscreen, Apaf-1 assay format; IC50, µM; shares compounds with Apaf-1 inh; call rule not given here
Numbers without * were called inactive; i = inactive; / = no result given. An excerpt weighted towards active compounds, which were near 3% of everything screened.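 How the source made its calls, unless noted: active means mean inhibition above about 50% in the one-dose retest (limit read from the data); inactive means the rest.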

SMILES	SENP7 inh	UBC13 polyUb	SENP8 block-1	Apaf-1 inh	SENP6 inh	SENP8 block-2	SENP8 conf	SENP6 confirm	SENP7 confirm	Casp3 SENP sel	Luc interf	others
COc1c2c(cc3c1OCO3)CCN(C)C2	-6.9	-6.1	2.9	-8.4	1.6	-2.6	/	/	/	/	/
COc1cc(C(c2c(C)[nH]n(-c3ccccc3)c2=O)c2c(C)[nH]n(-c3ccccc3)c2=O)cc(OC)c1OC	64.4*	-56.4	80.5*	91.8*	58.5*	30.8	20.9	47.9	18.4	-2.1	-3.0	Apaf-1 inh conf2=62.1*;Rh110 quench=-3.1;Fluor interf inh=>100
CCCCn1c(NC(=O)c2ccco2)c(C(=O)OCC)c2nc3ccccc3nc21	-12.3	-23.0	-270.6	82.6*	83.8*	62.2*	75.3*	89.1*	71.1*	5.2	-9.2	Apaf-1 inh conf2=79.8*;Rh110 quench=1.3;Fluor interf inh=>100
NC(Cc1ccc(F)cc1)c1csc(Nc2ccccn2)n1 (centres undefined)	/	/	-1.7	/	/	/	/	/	/	/	/
COC(=O)C1=C(c2ccc(OCc3ccccc3)c(F)c2)C[C@@H]2CC[C@H]1N2C	/	/	-5.8	/	/	/	/	/	/	/	/
CC(C)[C@@]1(NC(=O)[C@@H]2C[C@@H]3c4cccc5[nH]cc(c45)C[C@H]3N(C)C2)O[C@@]2(O)[C@@H]3CCCN3C(=O)[C@H](Cc3ccccc3)N2C1=O	7.1	23.6	-85.2	22.5	5.1	11.6	/	/	/	/	/
O=S(=O)(c1cc(Cl)cc(Cl)c1)N1Cc2cc(N3CCOCC3)ccc2-n2nncc2C1	/	/	11.9	/	/	/	/	/	/	/	/
CCCCC1(CCCC)C(=O)NC(=Nc2cccc(C)c2)NC1=O	1.1	-28.1	20.9	11.8	-3.2	-9.5	/	/	/	/	/
CCCCn1c(NS(=O)(=O)c2ccc(C)cc2)c(C(=O)OCC)c2nc3ccccc3nc21	8.2	-8.8	-287.9	90.3*	92.8*	62.1*	20.4	32.2	3.9	-4.9	-15.3	Apaf-1 inh conf2=26.9;Rh110 quench=6.7
O=C1C=CC(=O)C2C1C1(Cl)C(Cl)=C(Cl)C2(Cl)C1(Cl)Cl (centres undefined)	/	/	16.5	/	/	/	/	/	/	/	/
O=c1[nH]c(=S)[nH]c(O)c1N=Nc1ccc(SC(F)F)cc1	83.2*	-52.2	24.8	8.7	100.2*	90.7*	81.3*	94.6*	89.4*	94.6*	61.8*
CCN(CC)C(=O)c1ccc(NC(=O)c2cccc(F)c2)cc1	64.7*	-0.8	11.6	-3.4	61.5*	34.8	56.9*	53.7*	83.3*	82.1*	53.0*
Cc1nc(Cl)sc1C(=O)Nc1ccc2ccccc2c1	28.9	10.7	9.3	-1.6	54.9*	19.7	36.5	32.3	74.7*	34.2	32.2
CC(C)C[C@H]1C(=O)N2CCCC2[C@]2(O)O[C@](NC(=O)[C@@H]3C=C4c5cccc6[nH]cc(c56)CC4N(C)C3)(C(C)C)C(=O)N12 (some centres undefined)	33.4	-86.5	-388.6	86.8*	54.2*	42.1	17.3	29.8	9.8	6.3	-2.1
N/C(=N\[N+](=O)[O-])N/N=C/c1ccc(O)cc1	79.1*	-12.3	13.3	-22.3	92.4*	67.5*	77.9*	75.2*	90.7*	91.8*	80.9*
NNCc1cccc(O)c1	56.4*	3.8	6.9	-1.7	81.4*	72.5*	18.5	20.4	55.1*	51.8*	73.0*
CCC(=O)c1ccc(OC)c(OC)c1	11.8	-8.0	-6.8	-7.6	-18.6	-5.3	/	/	/	/	/
COc1cc2c(cc1OC)-c1c3c(cc4c1[C@@H](C2)N(C)CC4)OCO3	46.0	-258.4	i	97.5*	77.6*	32.3	10.3	38.1	8.0	3.8	-2.9
C[C@H]1CN([C@@H](C)CO)C(=O)CCCn2nncc2CO[C@@H]1CN(C)C(=O)Oc1ccccc1	/	/	-20.9	/	/	/	/	/	/	/	/
CN1CCN(c2ccc([N+](=O)[O-])c(N3CCCCC3)c2)CC1	-3.7	-28.6	21.9	1.9	-2.3	6.1	/	/	/	/	/
COc1ccc(NC(=S)N2Cc3ccccc3-n3nncc3C2)c(OC)c1	/	/	7.1	/	/	/	/	/	/	/	/
FC(F)(F)c1ccc(-c2ccc3c(c2)CNCc2cnnn2-3)cc1	/	/	9.0	/	/	/	/	/	/	/	/
C[C@@H]1CN([C@@H](C)CO)C(=O)CCCn2cc(nn2)CO[C@H]1CN(C)C(=O)Oc1ccc2ccccc2c1	/	/	3.7	/	/	/	/	/	/	/	/
CCCCn1nnnc1C(CCSC)N1CCC(n2c(=O)[nH]c3ccccc32)CC1 (centres undefined)	/	/	3.4	/	/	/	/	/	/	/	/
CCOC(=O)c1c(NC(=O)c2c(N)n(CCCOC)c3nc4ccccc4nc23)sc2c1CCCC2	-2.9	22.5	7.4	-9.6	-9.2	-1.1	/	/	/	/	/
COc1cc2c(cc1OC)-c1c(OC)c(OC)cc3c1C(C2)N(C)CC3 (centres undefined)	55.3*	-129.4	-136.3	95.1*	82.3*	57.9*	-2.5	73.1*	30.3	23.8	-2.7
c1cc2c(cc1-c1ccc3c(c1)OCO3)CNCc1cnnn1-2	/	/	-236.8	/	/	/	/	/	/	/	/
COc1ccc(-c2nc3ccccc3c(=O)o2)cc1	89.5*	8.9	8.7	-8.5	81.2*	19.5	62.8*	44.3	74.9*	53.9*	33.8
CC(C)[C@H]1C(=O)N2CCC[C@H]2[C@]2(O)O[C@](NC(=O)[C@@H]3C=C4c5cccc6[nH]cc(c56)C[C@H]4N(C)C3)(C(C)C)C(=O)N12	39.6	-36.4	-378.9	94.8*	52.2*	43.3	-11.2	3.9	-6.7	-2.0	-8.1
